Source: ChEMBL document CHEMBL4689842, “EUbOPEN Chemogenomics Library wave 1” (2021)
Where “and” joins values, the source holds several entries; their conditions need not be identical. Equal entries are not always repeated.

Test system: U2OS
Assay: Multiplex assay against U2OS
Format: toxicity, cell-based
Settings: human
Summary of the method: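 Live cells carried four stains from seeding: Hoechst33342, BioTracker Green Microtubule Cytoskeleton Dye, MitoTracker Red and Annexin V Alexa Fluor 680. They were imaged on a CQ1 microscope at 37°C and 5% CO2 after compound addition. Using CellPathfinder machine-learning gating, cells were split into Hoechst high-intensity objects or normal cells, normal cells into healthy, pyknosed or fragmented nuclei, and pyknosed cells into mitotic or apoptotic; tubulin, mitochondrial-mass and membrane-permeability phenotypes are per cents of healthy-nucleus cells.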

[1] = 12 h, 1 µM, compound concentration 1 uM, replicate 1
[2] = 12 h, 1 µM, compound concentration 1 uM, replicate 2
[3] = 12 h, 10 µM, compound concentration 10 uM, replicate 1
[4] = 12 h, 10 µM, compound concentration 10 uM, replicate 2
[5] = 24 h, 1 µM, compound concentration 1 uM, replicate 1
[6] = 24 h, 1 µM, compound concentration 1 uM, replicate 2
[7] = 24 h, 10 µM, compound concentration 10 uM, replicate 1
[8] = 24 h, 10 µM, compound concentration 10 uM, replicate 2
[9] = 48 h, 1 µM, compound concentration 1 uM, replicate 1
[10] = 48 h, 1 µM, compound concentration 1 uM, replicate 2
[11] = 48 h, 10 µM, compound concentration 10 uM, replicate 1
[12] = 48 h, 10 µM, compound concentration 10 uM, replicate 2

## Cc1c(-c2ccc(O)cc2)n(Cc2ccc(OCCN3CCCCCC3)cc2)c2ccc(O)cc12 [BAZEDOXIFENE]
[1]
  Population Apoptotic (%): 58%
  Population Fragmented Nuclei (%): 22%
  Population Healthy Nuclei (%): 67%
  Population Hoechst High Intensity Objects (%): 15%
  Population Membrane Permeable-Phenotype (%): 3%
  Population Mitochondria Different-Phenotype (%): 13%
  Population Mitotic Cells (%): 41%
  Population Normal (%): 84%
  Population Pyknosed Nuclei (%): 9%
  Population Tubulin-Different-Phenotype (%): 20%
  Total Cell Count: 144
[2]
  Population Apoptotic (%): 0%
  Population Fragmented Nuclei (%): 13%
  Population Healthy Nuclei (%): 81%
  Population Hoechst High Intensity Objects (%): 10%
  Population Membrane Permeable-Phenotype (%): 5%
  Population Mitochondria Different-Phenotype (%): 20%
  Population Mitotic Cells (%): 100%
  Population Normal (%): 89%
  Population Pyknosed Nuclei (%): 4%
  Population Tubulin-Different-Phenotype (%): 17%
  Total Cell Count: 48
[3]
  Population Apoptotic (%): 41%
  Population Fragmented Nuclei (%): 24%
  Population Healthy Nuclei (%): 43%
  Population Hoechst High Intensity Objects (%): 4%
  Population Membrane Permeable-Phenotype (%): 23%
  Population Mitochondria Different-Phenotype (%): 97%
  Population Mitotic Cells (%): 58%
  Population Normal (%): 95%
  Population Pyknosed Nuclei (%): 32%
  Population Tubulin-Different-Phenotype (%): 98%
  Total Cell Count: 190
[4]
  Population Apoptotic (%): 60%
  Population Fragmented Nuclei (%): 7%
  Population Healthy Nuclei (%): 56%
  Population Hoechst High Intensity Objects (%): 2%
  Population Membrane Permeable-Phenotype (%): 26%
  Population Mitochondria Different-Phenotype (%): 100%
  Population Mitotic Cells (%): 40%
  Population Normal (%): 97%
  Population Pyknosed Nuclei (%): 36%
  Population Tubulin-Different-Phenotype (%): 100%
  Total Cell Count: 42
[5]
  Population Apoptotic (%): 24%
  Population Fragmented Nuclei (%): 15%
  Population Healthy Nuclei (%): 66%
  Population Hoechst High Intensity Objects (%): 11%
  Population Membrane Permeable-Phenotype (%): 3%
  Population Mitochondria Different-Phenotype (%): 9%
  Population Mitotic Cells (%): 76%
  Population Normal (%): 88%
  Population Pyknosed Nuclei (%): 17%
  Population Tubulin-Different-Phenotype (%): 11%
  Total Cell Count: 157
[6]
  Population Apoptotic (%): 11%
  Population Fragmented Nuclei (%): 8%
  Population Healthy Nuclei (%): 75%
  Population Hoechst High Intensity Objects (%): 3%
  Population Membrane Permeable-Phenotype (%): 2%
  Population Mitochondria Different-Phenotype (%): 6%
  Population Mitotic Cells (%): 88%
  Population Normal (%): 96%
  Population Pyknosed Nuclei (%): 15%
  Population Tubulin-Different-Phenotype (%): 15%
  Total Cell Count: 60
[7]
  Population Apoptotic (%): 73%
  Population Fragmented Nuclei (%): 32%
  Population Healthy Nuclei (%): 26%
  Population Hoechst High Intensity Objects (%): 4%
  Population Membrane Permeable-Phenotype (%): 50%
  Population Mitochondria Different-Phenotype (%): 100%
  Population Mitotic Cells (%): 26%
  Population Normal (%): 95%
  Population Pyknosed Nuclei (%): 40%
  Population Tubulin-Different-Phenotype (%): 98%
  Total Cell Count: 213
[8]
  Population Apoptotic (%): 68%
  Population Fragmented Nuclei (%): 22%
  Population Healthy Nuclei (%): 30%
  Population Hoechst High Intensity Objects (%): 20%
  Population Membrane Permeable-Phenotype (%): 75%
  Population Mitotic Cells (%): 31%
  Population Normal (%): 80%
  Population Pyknosed Nuclei (%): 47%
  Population Tubulin-Different-Phenotype (%): 100%
  Total Cell Count: 50
[9]
  Population Apoptotic (%): 53%
  Population Fragmented Nuclei (%): 11%
  Population Healthy Nuclei (%): 80%
  Population Hoechst High Intensity Objects (%): 7%
  Population Membrane Permeable-Phenotype (%): 2%
  Population Mitochondria Different-Phenotype (%): 13%
  Population Mitotic Cells (%): 46%
  Population Normal (%): 92%
  Population Pyknosed Nuclei (%): 8%
  Population Tubulin-Different-Phenotype (%): 8%
  Total Cell Count: 197
[10]
  Population Apoptotic (%): 36%
  Population Fragmented Nuclei (%): 14%
  Population Healthy Nuclei (%): 75%
  Population Hoechst High Intensity Objects (%): 3%
  Population Membrane Permeable-Phenotype (%): 8%
  Population Mitochondria Different-Phenotype (%): 16%
  Population Mitotic Cells (%): 63%
  Population Normal (%): 96%
  Population Pyknosed Nuclei (%): 11%
  Population Tubulin-Different-Phenotype (%): 22%
  Total Cell Count: 104
[11]
  Population Apoptotic (%): 95%
  Population Fragmented Nuclei (%): 39%
  Population Healthy Nuclei (%): 5%
  Population Hoechst High Intensity Objects (%): 9%
  Population Membrane Permeable-Phenotype (%): 77%
  Population Mitotic Cells (%): 4%
  Population Normal (%): 90%
  Population Pyknosed Nuclei (%): 55%
  Population Tubulin-Different-Phenotype (%): 88%
  Total Cell Count: 177
[12]
  Population Apoptotic (%): 100%
  Population Fragmented Nuclei (%): 13%
  Population Healthy Nuclei (%): 48%
  Population Hoechst High Intensity Objects (%): 32%
  Population Membrane Permeable-Phenotype (%): 92%
  Population Mitochondria Different-Phenotype (%): 100%
  Population Mitotic Cells (%): 0%
  Population Normal (%): 67%
  Population Pyknosed Nuclei (%): 37%
  Population Tubulin-Different-Phenotype (%): 100%
  Total Cell Count: 43

## CN(C)c1ncnc(-c2ccc3nc(Nc4cc(CN5CCN(C(=O)CC(F)(F)F)CC5)ccn4)[nH]c3c2)c1Cl [BAY-440]
[3]
  Population Apoptotic (%): 23%
  Population Fragmented Nuclei (%): 5%
  Population Healthy Nuclei (%): 88% and 91%
  Population Hoechst High Intensity Objects (%): 3% and 1%
  Population Mitochondria Different-Phenotype (%): 32% and 17%
  Population Mitotic Cells (%): 76%
  Population Normal (%): 96% and 98%
  Population Pyknosed Nuclei (%): 6% and 3%
  Total Cell Count: 204 and 178
[4]
  Population Fragmented Nuclei (%): 10% and 7%
  Population Healthy Nuclei (%): 83% and 90%
  Population Hoechst High Intensity Objects (%): 8%
  Population Mitochondria Different-Phenotype (%): 38% and 19%
  Population Mitotic Cells (%): 66% and 100%
  Population Normal (%): 91%
  Population Pyknosed Nuclei (%): 1%
  Total Cell Count: 103 and 116
[7]
  Population Apoptotic (%): 37% and 26%
  Population Fragmented Nuclei (%): 7% and 2%
  Population Healthy Nuclei (%): 81% and 89%
  Population Hoechst High Intensity Objects (%): 3% and 2%
  Population Mitotic Cells (%): 62% and 73%
  Population Normal (%): 96% and 97%
  Population Pyknosed Nuclei (%): 8%
  Total Cell Count: 221 and 230
[8]
  Population Fragmented Nuclei (%): 8% and 3%
  Population Healthy Nuclei (%): 79% and 95%
  Population Hoechst High Intensity Objects (%): 6% and 8%
  Population Mitochondria Different-Phenotype (%): 50% and 33%
  Population Mitotic Cells (%): 50% and 100%
  Population Normal (%): 93% and 91%
  Population Pyknosed Nuclei (%): 11% and 1%
  Total Cell Count: 108 and 135
